From ChEMBL document CHEMBL5705899 (Biochem J, 2014)
Activity calls are given as the source filed them. The calls are words filed in the database; no cut-off is given here.

What was measured:
[1] = target: Receptor tyrosine-protein kinase erbB-4 (Homo sapiens) (UniProt Q15303); experiment: Inhibition of human ERBB4 at 1 uM using polyEy as substrate in presence of 33P-ATP by ProQinase assay
[2] = target: Glycogen synthase kinase-3 beta (Homo sapiens) (UniProt P49841); experiment: Inhibition of recombinant human His6-tagged GSK3beta (2 to 420 residues) expressed in baculovirus infected Sf21 cells assessed as remaining activity at 1 uM using phospho-GS2 peptide as substrate incubated for 30 mins in presence of [gamma-33P]ATP by filter binding method relative to control
[3] = target: Aurora kinase B (Homo sapiens) (UniProt Q96GD4); experiment: Inhibition of recombinant human N-terminal His6-tagged Aurora B (1 to 344 residues) expressed in Escherichia coli assessed as remaining activity at 1 uM using LRRLSLGLRRLSLGLRRLSLGLRRLSLG as substrate incubated for 30 mins in presence of [gamma-33P]ATP by filter binding method relative to control
[4] = target: Serine/threonine-protein kinase pim-3 (Homo sapiens) (UniProt Q86V86); experiment: Inhibition of recombinant human N-terminal His6-tagged PIM3 (2 to 326 residues) expressed in baculovirus infected Sf21 cells assessed as remaining activity at 1 uM using RSRHSSYPAGT as substrate incubated for 30 mins in presence of [gamma-33P]ATP by filter binding method relative to control
[5] = target: Cyclin-dependent kinase 5/CDK5 activator 1 (Homo sapiens) (UniProt Q00535+Q15078); experiment: Inhibition of human CDK5/p35NCK at 1 uM using RBER-CHKtide as substrate in presence of 33P-ATP by ProQinase assay; format: protein-complex assay
[6] = target: Interferon-induced, double-stranded RNA-activated protein kinase (Homo sapiens) (UniProt P19525); experiment: Inhibition of human EIF2AK2 at 1 uM using RB-CTF as substrate in presence of 33P-ATP by ProQinase assay
[7] = target: MAP kinase-interacting serine/threonine-protein kinase 2 (Homo sapiens) (UniProt Q9HBH9); experiment: Inhibition of recombinant human N-terminal GST/C-terminal His6-tagged MNK2alpha (2 to 465 residues) expressed in Escherichia coli assessed as remaining activity at 1 uM using eIF4E as substrate incubated for 30 mins in presence of [gamma-33P]ATP by filter binding method relative to control
[8] = target: Mitogen-activated protein kinase 1 (Homo sapiens) (UniProt P28482); experiment: Inhibition of recombinant human N-terminal GST-tagged ERK2 (2 to 360 residues) expressed in Escherichia coli assessed as remaining activity at 1 uM using MBP as substrate incubated for 30 mins in presence of [gamma-33P]ATP by filter binding method relative to control
[9] = target: Ribosomal protein S6 kinase alpha-5 (Homo sapiens) (UniProt O75582); experiment: Inhibition of human RPS6KA5 at 1 uM using RBER-CHKtide as substrate in presence of 33P-ATP by ProQinase assay
[10] = target: Serine/threonine-protein kinase PLK2 (Homo sapiens) (UniProt Q9NYY3); experiment: Inhibition of human SNK at 1 uM using RBER-GSK3 as substrate in presence of 33P-ATP by ProQinase assay
[11] = target: Ribosomal protein S6 kinase alpha-3 (Homo sapiens) (UniProt P51812); experiment: Inhibition of human RPS6KA3 at 1 uM using bio-4xCHKT as substrate in presence of 33P-ATP by ProQinase assay
[12] = target: Calcium/calmodulin-dependent protein kinase type 1 (Homo sapiens) (UniProt Q14012); experiment: Inhibition of recombinant human N-terminal GST-tagged CAMK1alpha (2 to 369 residues) expressed in Escherichia coli assessed as remaining activity at 1 uM using YLRRRLSDSNF as substrate incubated for 30 mins in presence of [gamma-33P]ATP by filter binding method relative to control
[13] = target: MAP kinase-activated protein kinase 5 (Homo sapiens) (UniProt Q8IW41); experiment: Inhibition of human MAPKAPK5 at 1 uM using RBER-CHKtide as substrate in presence of 33P-ATP by ProQinase assay
[14] = target: Serine/threonine-protein kinase TAO2 (Homo sapiens) (UniProt Q9UL54); experiment: Inhibition of human TAOK2 at 1 uM using casein as substrate in presence of 33P-ATP by ProQinase assay
[15] = target: Serine/threonine-protein kinase D1 (Homo sapiens) (UniProt Q15139); experiment: Inhibition of recombinant human N-terminal His6-tagged PKD1 (2 to 912 residues) expressed in baculovirus infected Sf21 cells assessed as remaining activity at 1 uM using KKLNRTLSVA as substrate incubated for 30 mins in presence of [gamma-33P]ATP by filter binding method relative to control
[16] = target: Homeodomain-interacting protein kinase 2 (Homo sapiens) (UniProt Q9H2X6); experiment: Inhibition of human HIPK2 at 1 uM using RBER-CHKtide as substrate in presence of 33P-ATP by ProQinase assay
[17] = target: Discoidin domain-containing receptor 2 (Homo sapiens) (UniProt Q16832); experiment: Inhibition of recombinant human N-terminal GST-tagged DDR2 (467 to 854 residues) expressed in baculovirus infected Sf21 cells assessed as remaining activity at 1 uM using KKSRGDYMTMQIG as substrate incubated for 30 mins in presence of [gamma-33P]ATP by filter binding method relative to control
[18] = target: Ribosomal protein S6 kinase alpha-4 (Homo sapiens) (UniProt O75676); experiment: Inhibition of human RPS6KA4 at 1 uM using RBER-CHKtide as substrate in presence of 33P-ATP by ProQinase assay
[19] = target: Phosphatidylinositol 4,5-bisphosphate 3-kinase catalytic subunit gamma isoform (Homo sapiens, UniProt P48736); experiment: Inhibition of human PIK3CG using PIP2/PS as substrate by ADP-Glo assay
[20] = target: Tyrosine-protein kinase Blk (Homo sapiens) (UniProt P51451); experiment: Inhibition of human BLK at 1 uM using polyEY as substrate in presence of 33P-ATP by ProQinase assay
[21] = target: Serine/threonine-protein kinase SIK2 (Homo sapiens) (UniProt Q9H0K1); experiment: Inhibition of human SNF1LK2 at 1 uM using RBER-CHKtide as substrate in presence of 33P-ATP by ProQinase assay
[22] = target: Serine/threonine-protein kinase pim-2 (Homo sapiens) (UniProt Q9P1W9); experiment: Inhibition of human PIM2 at 1 uM using RBER-GSK3 as substrate in presence of 33P-ATP by ProQinase assay
[23] = target: Serine/threonine-protein kinase PAK 2 (Homo sapiens) (UniProt Q13177); experiment: Inhibition of PAK2 (unknown origin) assessed as remaining activity at 1 uM relative to control
Summary of the method: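 Dundee panel of 140 protein kinases, tested at a single 1 μM concentration. Each assay was run in triplicate. Remaining activity is expressed relative to a control reaction without inhibitor, as mean ± S.D. Conditions for each kinase were those of the screening centre.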

Chain of Serine/threonine-protein kinase SIK2 (Homo sapiens) (Q9H0K1 whole entry, looked up): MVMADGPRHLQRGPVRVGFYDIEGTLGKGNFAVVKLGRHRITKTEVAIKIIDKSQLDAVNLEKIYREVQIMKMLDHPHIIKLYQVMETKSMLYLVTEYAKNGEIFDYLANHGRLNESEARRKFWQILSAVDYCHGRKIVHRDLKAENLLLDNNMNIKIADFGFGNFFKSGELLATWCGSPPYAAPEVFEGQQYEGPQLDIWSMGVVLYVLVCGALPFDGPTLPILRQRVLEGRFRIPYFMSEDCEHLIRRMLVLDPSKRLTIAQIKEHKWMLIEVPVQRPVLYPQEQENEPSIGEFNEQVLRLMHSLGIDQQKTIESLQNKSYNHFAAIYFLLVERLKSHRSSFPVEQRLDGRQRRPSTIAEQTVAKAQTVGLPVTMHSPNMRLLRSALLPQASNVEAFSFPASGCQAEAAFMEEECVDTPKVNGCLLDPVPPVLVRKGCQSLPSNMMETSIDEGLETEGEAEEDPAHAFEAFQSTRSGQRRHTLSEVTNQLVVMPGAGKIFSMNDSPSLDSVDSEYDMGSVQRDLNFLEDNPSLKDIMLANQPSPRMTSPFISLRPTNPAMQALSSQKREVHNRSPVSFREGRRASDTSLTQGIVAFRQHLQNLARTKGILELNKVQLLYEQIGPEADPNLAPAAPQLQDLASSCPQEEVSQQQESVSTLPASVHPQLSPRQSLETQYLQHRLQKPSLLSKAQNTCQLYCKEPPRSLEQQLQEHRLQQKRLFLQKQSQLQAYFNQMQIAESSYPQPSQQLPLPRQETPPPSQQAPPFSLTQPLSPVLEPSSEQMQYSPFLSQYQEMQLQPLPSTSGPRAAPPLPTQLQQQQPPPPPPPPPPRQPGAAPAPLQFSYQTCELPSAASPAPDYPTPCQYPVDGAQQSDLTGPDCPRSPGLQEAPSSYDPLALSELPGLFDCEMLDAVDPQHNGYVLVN
Chain of Ribosomal protein S6 kinase alpha-3 (Homo sapiens) (P51812 whole entry, the tested form may be a part): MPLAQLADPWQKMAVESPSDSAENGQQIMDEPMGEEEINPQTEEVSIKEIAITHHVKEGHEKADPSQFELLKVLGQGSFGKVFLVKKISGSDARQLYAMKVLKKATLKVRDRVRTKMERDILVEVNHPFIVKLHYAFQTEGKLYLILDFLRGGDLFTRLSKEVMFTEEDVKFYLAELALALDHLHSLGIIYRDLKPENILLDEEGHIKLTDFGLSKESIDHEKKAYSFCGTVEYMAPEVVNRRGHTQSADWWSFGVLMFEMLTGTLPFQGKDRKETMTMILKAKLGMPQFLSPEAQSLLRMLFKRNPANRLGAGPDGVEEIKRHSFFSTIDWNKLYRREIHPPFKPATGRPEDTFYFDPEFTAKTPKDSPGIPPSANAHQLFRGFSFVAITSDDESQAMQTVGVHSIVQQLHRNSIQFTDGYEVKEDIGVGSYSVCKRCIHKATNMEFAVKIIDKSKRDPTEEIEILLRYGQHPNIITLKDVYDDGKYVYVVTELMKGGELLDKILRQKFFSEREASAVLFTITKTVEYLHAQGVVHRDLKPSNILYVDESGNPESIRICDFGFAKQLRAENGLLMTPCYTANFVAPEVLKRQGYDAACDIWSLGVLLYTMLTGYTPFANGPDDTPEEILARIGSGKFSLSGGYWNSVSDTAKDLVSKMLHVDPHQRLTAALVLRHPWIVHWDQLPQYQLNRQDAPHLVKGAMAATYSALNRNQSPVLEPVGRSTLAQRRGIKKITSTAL
Chain of Discoidin domain-containing receptor 2 (Homo sapiens) (Q16832 whole entry, the tested form may be a part): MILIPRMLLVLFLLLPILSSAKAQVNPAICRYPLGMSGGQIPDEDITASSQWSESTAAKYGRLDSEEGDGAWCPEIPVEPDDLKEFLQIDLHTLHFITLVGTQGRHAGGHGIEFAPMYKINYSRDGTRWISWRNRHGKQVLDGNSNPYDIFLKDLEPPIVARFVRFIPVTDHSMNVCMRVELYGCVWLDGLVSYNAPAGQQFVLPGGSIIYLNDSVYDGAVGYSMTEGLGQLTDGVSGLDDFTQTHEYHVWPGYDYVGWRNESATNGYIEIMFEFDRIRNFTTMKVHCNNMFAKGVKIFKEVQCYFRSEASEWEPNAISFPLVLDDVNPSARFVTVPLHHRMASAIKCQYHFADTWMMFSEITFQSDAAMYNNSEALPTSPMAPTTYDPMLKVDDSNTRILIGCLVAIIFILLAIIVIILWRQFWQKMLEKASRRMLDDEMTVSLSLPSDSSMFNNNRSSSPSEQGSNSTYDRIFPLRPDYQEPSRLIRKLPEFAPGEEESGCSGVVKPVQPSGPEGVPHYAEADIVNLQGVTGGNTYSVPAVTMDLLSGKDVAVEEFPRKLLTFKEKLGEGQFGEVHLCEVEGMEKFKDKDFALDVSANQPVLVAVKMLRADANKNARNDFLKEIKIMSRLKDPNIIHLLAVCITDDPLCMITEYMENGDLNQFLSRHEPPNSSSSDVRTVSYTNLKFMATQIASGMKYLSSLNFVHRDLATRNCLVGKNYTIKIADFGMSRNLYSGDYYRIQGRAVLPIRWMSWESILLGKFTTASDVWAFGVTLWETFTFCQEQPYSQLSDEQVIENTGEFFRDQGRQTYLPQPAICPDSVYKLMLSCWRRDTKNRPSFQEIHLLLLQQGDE
Chain of Aurora kinase B (Homo sapiens) (Q96GD4 whole entry, the tested form may be a part): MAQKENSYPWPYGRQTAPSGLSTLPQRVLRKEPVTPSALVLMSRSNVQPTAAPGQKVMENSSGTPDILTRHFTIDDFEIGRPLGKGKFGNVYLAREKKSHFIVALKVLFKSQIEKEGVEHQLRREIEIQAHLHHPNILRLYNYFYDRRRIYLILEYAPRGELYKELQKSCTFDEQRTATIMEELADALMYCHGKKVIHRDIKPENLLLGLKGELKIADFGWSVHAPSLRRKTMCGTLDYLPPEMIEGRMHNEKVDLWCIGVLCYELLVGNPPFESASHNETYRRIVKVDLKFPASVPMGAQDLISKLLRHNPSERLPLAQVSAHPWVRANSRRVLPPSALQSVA
Chain of Homeodomain-interacting protein kinase 2 (Homo sapiens) (Q9H2X6 whole entry, looked up, the tested form may be a part): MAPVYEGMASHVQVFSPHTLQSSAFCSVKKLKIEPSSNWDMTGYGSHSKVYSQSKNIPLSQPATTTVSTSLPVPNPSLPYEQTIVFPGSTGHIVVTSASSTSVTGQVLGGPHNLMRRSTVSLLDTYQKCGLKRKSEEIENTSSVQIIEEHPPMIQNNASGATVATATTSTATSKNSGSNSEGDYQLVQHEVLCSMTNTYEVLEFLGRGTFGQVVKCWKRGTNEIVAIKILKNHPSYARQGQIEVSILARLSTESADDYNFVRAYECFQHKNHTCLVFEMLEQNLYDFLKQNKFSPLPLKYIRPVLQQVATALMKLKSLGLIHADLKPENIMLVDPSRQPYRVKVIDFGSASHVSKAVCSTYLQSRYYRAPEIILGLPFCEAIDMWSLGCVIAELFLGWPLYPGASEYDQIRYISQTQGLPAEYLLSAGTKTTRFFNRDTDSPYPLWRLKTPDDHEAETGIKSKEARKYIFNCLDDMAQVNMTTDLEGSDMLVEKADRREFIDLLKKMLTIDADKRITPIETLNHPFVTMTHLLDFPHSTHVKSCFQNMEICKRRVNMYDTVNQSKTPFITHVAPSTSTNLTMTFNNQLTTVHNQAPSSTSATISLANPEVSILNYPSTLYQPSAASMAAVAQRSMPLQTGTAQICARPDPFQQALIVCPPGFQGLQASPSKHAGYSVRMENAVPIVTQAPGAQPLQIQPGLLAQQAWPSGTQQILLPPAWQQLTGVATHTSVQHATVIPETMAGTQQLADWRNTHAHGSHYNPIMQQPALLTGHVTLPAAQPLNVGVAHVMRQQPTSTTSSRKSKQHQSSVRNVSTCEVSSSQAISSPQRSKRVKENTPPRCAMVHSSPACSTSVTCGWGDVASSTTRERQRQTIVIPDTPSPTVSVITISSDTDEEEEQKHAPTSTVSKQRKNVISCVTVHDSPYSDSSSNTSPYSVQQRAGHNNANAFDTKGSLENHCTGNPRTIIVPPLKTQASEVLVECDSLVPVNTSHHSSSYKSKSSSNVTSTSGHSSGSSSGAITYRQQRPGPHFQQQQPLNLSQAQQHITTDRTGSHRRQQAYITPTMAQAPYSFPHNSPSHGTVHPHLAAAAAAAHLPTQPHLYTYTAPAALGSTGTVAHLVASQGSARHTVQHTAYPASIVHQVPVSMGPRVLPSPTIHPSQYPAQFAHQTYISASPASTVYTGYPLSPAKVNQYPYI
Chain of Serine/threonine-protein kinase D1 (Homo sapiens) (Q15139 whole entry, the tested form may be a part): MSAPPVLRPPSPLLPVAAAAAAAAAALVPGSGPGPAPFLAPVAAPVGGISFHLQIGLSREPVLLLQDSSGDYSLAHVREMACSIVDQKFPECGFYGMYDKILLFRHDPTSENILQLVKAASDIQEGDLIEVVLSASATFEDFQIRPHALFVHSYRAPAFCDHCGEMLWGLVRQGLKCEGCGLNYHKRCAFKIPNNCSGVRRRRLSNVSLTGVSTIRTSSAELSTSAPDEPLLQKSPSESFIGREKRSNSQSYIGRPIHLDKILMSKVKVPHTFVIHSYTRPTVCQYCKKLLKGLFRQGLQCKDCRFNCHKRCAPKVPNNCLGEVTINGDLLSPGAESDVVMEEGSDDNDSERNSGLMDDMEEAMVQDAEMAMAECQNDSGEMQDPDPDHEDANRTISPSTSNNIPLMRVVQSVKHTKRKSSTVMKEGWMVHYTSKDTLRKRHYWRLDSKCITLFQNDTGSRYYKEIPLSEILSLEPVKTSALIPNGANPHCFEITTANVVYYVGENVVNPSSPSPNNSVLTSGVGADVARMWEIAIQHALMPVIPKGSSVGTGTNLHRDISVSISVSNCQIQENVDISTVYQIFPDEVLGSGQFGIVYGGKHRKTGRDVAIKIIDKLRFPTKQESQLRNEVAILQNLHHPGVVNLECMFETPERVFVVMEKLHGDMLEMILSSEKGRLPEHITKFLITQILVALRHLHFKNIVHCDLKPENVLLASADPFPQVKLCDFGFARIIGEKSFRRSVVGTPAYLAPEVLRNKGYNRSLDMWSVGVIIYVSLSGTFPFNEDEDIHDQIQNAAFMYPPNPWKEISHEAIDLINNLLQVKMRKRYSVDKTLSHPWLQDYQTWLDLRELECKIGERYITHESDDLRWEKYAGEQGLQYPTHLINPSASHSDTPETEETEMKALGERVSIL

CC(C)(O)CNc1ncc(-c2ccnc(Nc3ccnc(Cl)c3)n2)c(CC2CC2)n1
inhibition [1]: inactive | Activity [2]: 51% | Activity [3]: 83% | Activity [4]: 114% | inhibition [5]: inactive | inhibition [6]: inactive | Activity [7]: 100% | Activity [8]: 116% | inhibition [9]: inactive | inhibition [10]: inactive | inhibition [11]: inactive | Activity [12]: 116% | inhibition [13]: inactive | inhibition [14]: inactive | Activity [15]: 115% | inhibition [16]: inactive | Activity [17]: 111% | inhibition [18]: inactive | IC50 [19]: > 10 µM | inhibition [20]: inactive | inhibition [21]: inactive | inhibition [22]: inactive | Activity [23]: 111%
